{"source": "paper PMC4254850", "about": "(Clinical cancer research : an official journal of the …, 2014)", "assay": "Phase I dose escalation: MTD, DLTs and toxicities", "type": "in vivo, human", "method_in_brief": "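Open-label, four-centre, 3+3 escalation in metastatic solid-tumour patients. Test compound taken orally from 2 mg, QD (2–96 mg) then BID (48–72 mg), in continuous 4-week cycles after a single-dose run-in with 5–7 day washout. Toxicities graded by CTCAE v4.03. DLTs assessed over run-in plus first cycle. MTD: highest level with ≤1 of 6 patients showing DLT. Descriptive statistics.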", "note": "“Also recorded” adds a separate entry of the source."}
{"compound": "CS(=O)(=O)N1CCc2c(-c3cnc(N)nc3)nc(N3CCOCC3)nc21", "note": "[CH5132799]", "values": [{"measurement": "Treatment-related dry skin, number of patients", "setting": "2 mg QD (n=3), grade 1-2", "result": 1}, {"measurement": "Treatment-related fatigue, number of patients", "setting": "2 mg QD (n=3), grade 1-2", "result": 2}, {"measurement": "Treatment-related nausea, number of patients", "setting": "2 mg QD (n=3), grade 1-2", "result": 1}, {"measurement": "Treatment-related nausea, number of patients", "setting": "4 mg QD (n=3), grade 1-2", "result": 1}, {"measurement": "Treatment-related rash, number of patients", "setting": "4 mg QD (n=3), grade 1-2", "result": 1}, {"measurement": "Treatment-related fatigue, number of patients", "setting": "8 mg QD (n=3), grade 1-2", "result": 1}, {"measurement": "Treatment-related rash, number of patients", "setting": "8 mg QD (n=3), grade 1-2", "result": 1}, {"measurement": "Treatment-related stomatitis, number of patients", "setting": "8 mg QD (n=3), grade 1-2", "result": 1}, {"measurement": "Treatment-related anemia, number of patients", "setting": "8 mg QD (n=3), grade 3-4", "result": 1}, {"measurement": "Treatment-related decreased appetite, number of patients", "setting": "16 mg QD (n=3), grade 1-2", "result": 1}, {"measurement": "Treatment-related fatigue, number of patients", "setting": "16 mg QD (n=3), grade 1-2", "result": 1}, {"measurement": "Treatment-related nausea, number of patients", "setting": "16 mg QD (n=3), grade 1-2", "result": 2}, {"measurement": "Treatment-related decreased appetite, number of patients", "setting": "32 mg QD (n=4), grade 1-2", "result": 2}, {"measurement": "Treatment-related fatigue, number of patients", "setting": "32 mg QD (n=4), grade 1-2", "result": 1}, {"measurement": "Treatment-related nausea, number of patients", "setting": "32 mg QD (n=4), grade 1-2", "result": 1}, {"measurement": "Patients with DLT (grade 3 LFT/transaminase elevation)", "setting": "48 mg BID", "result": "one of seven"}, {"measurement": "Treatment-related abdominal pain, number of patients", "setting": "48 mg BID (n=7), grade 1-2", "result": 1}, {"measurement": "Treatment-related diarrhea, number of patients", "setting": "48 mg BID (n=7), grade 1-2", "result": 4}, {"measurement": "Treatment-related dry skin, number of patients", "setting": "48 mg BID (n=7), grade 1-2", "result": 2}, {"measurement": "Treatment-related fatigue, number of patients", "setting": "48 mg BID (n=7), grade 1-2", "result": 1}, {"measurement": "Treatment-related rash, number of patients", "setting": "48 mg BID (n=7), grade 1-2", "result": 1}, {"measurement": "Treatment-related stomatitis, number of patients", "setting": "48 mg BID (n=7), grade 1-2", "result": 3}, {"measurement": "Treatment-related anemia, number of patients", "setting": "48 mg BID (n=7), grade 3-4", "result": 1}, {"measurement": "Treatment-related hyperglycemia, number of patients", "setting": "48 mg BID (n=7), grade 3-4", "result": 1}, {"measurement": "Grade ≥3 gastrointestinal AEs", "setting": "48 mg BID cohort", "result": "No grade ≥3 gastrointestinal AEs"}, {"measurement": "Patients with DLTs", "setting": "56 mg BID", "result": "Two of five"}, {"measurement": "Treatment-related abdominal pain, number of patients", "setting": "56 mg BID (n=5), grade 1-2", "result": 1}, {"measurement": "Treatment-related anemia, number of patients", "setting": "56 mg BID (n=5), grade 1-2", "result": 1}, {"measurement": "Treatment-related decreased appetite, number of patients", "setting": "56 mg BID (n=5), grade 1-2", "result": 2}, {"measurement": "Treatment-related diarrhea, number of patients", "setting": "56 mg BID (n=5), grade 1-2", "result": 2}, {"measurement": "Treatment-related fatigue, number of patients", "setting": "56 mg BID (n=5), grade 1-2", "result": 3}, {"measurement": "Treatment-related nausea, number of patients", "setting": "56 mg BID (n=5), grade 1-2", "result": 3}, {"measurement": "Treatment-related rash, number of patients", "setting": "56 mg BID (n=5), grade 1-2", "result": 3}, {"measurement": "Treatment-related stomatitis, number of patients", "setting": "56 mg BID (n=5), grade 1-2", "result": 4}, {"measurement": "Treatment-related vomiting, number of patients", "setting": "56 mg BID (n=5), grade 1-2", "result": 3}, {"measurement": "Treatment-related diarrhea, number of patients", "setting": "56 mg BID (n=5), grade 3-4", "result": 2}, {"measurement": "Treatment-related hyperglycemia, number of patients", "setting": "56 mg BID (n=5), grade 3-4", "result": 2}, {"measurement": "Treatment-related stomatitis, number of patients", "setting": "56 mg BID (n=5), grade 3-4", "result": 1}, {"measurement": "Treatment-related abdominal pain, number of patients", "setting": "56 mg QD (n=3), grade 1-2", "result": 1}, {"measurement": "Treatment-related diarrhea, number of patients", "setting": "56 mg QD (n=3), grade 1-2", "result": 2}, {"measurement": "Treatment-related dry skin, number of patients", "setting": "56 mg QD (n=3), grade 1-2", "result": 1}, {"measurement": "Treatment-related nausea, number of patients", "setting": "56 mg QD (n=3), grade 1-2", "result": 1}, {"measurement": "Treatment-related rash, number of patients", "setting": "56 mg QD (n=3), grade 1-2", "result": 1}, {"measurement": "Patients with DLTs", "setting": "72 mg BID", "result": "two of three"}, {"measurement": "Treatment-related anemia, number of patients", "setting": "72 mg BID (n=3), grade 1-2", "result": 1}, {"measurement": "Treatment-related decreased appetite, number of patients", "setting": "72 mg BID (n=3), grade 1-2", "result": 2}, {"measurement": "Treatment-related diarrhea, number of patients", "setting": "72 mg BID (n=3), grade 1-2", "result": 2}, {"measurement": "Treatment-related fatigue, number of patients", "setting": "72 mg BID (n=3), grade 1-2", "result": 1}, {"measurement": "Treatment-related nausea, number of patients", "setting": "72 mg BID (n=3), grade 1-2", "result": 1}, {"measurement": "Treatment-related stomatitis, number of patients", "setting": "72 mg BID (n=3), grade 1-2", "result": 1}, {"measurement": "Treatment-related vomiting, number of patients", "setting": "72 mg BID (n=3), grade 1-2", "result": 1}, {"measurement": "Treatment-related abdominal pain, number of patients", "setting": "72 mg BID (n=3), grade 3-4", "result": 1}, {"measurement": "Treatment-related fatigue, number of patients", "setting": "72 mg BID (n=3), grade 3-4", "result": 1}, {"measurement": "Treatment-related hyperglycemia, number of patients", "setting": "72 mg BID (n=3), grade 3-4", "result": 1}, {"measurement": "Treatment-related anemia, number of patients", "setting": "96 mg QD (n=4), grade 1-2", "result": 1}, {"measurement": "Treatment-related decreased appetite, number of patients", "setting": "96 mg QD (n=4), grade 1-2", "result": 1}, {"measurement": "Treatment-related diarrhea, number of patients", "setting": "96 mg QD (n=4), grade 1-2", "result": 3}, {"measurement": "Treatment-related dry skin, number of patients", "setting": "96 mg QD (n=4), grade 1-2", "result": 2}, {"measurement": "Treatment-related fatigue, number of patients", "setting": "96 mg QD (n=4), grade 1-2", "result": 1}, {"measurement": "Treatment-related nausea, number of patients", "setting": "96 mg QD (n=4), grade 1-2", "result": 2}, {"measurement": "Treatment-related rash, number of patients", "setting": "96 mg QD (n=4), grade 1-2", "result": 2}, {"measurement": "Treatment-related stomatitis, number of patients", "setting": "96 mg QD (n=4), grade 1-2", "result": 2}, {"measurement": "Treatment-related vomiting, number of patients", "setting": "96 mg QD (n=4), grade 1-2", "result": 2}, {"measurement": "Treatment-related diarrhea, number of patients", "setting": "96 mg QD (n=4), grade 3-4", "result": 2}, {"measurement": "Patients with Grade ≥3 hyperglycemia", "setting": "BID dosing schedule", "result": "Five"}, {"measurement": "Maximum tolerated dose (MTD)", "setting": "BID schedule, oral, 28-day cycles, patients with solid tumors", "result": 48, "unit": "mg"}, {"measurement": "Recommended phase 2 dose (RP2D)", "setting": "BID, oral", "result": 48, "unit": "mg"}, {"measurement": "DLT", "setting": "Cohort 7b, 48 mg BID, N=7, Cycle 1 Day 8", "result": "grade 3 elevated LFT at Cycle 1 Day 8"}, {"measurement": "DLT", "setting": "Cohort 8, 72 mg BID, N=3, Cycle 1", "result": "grade 3 cerebral encephalopathy; also recorded: grade 3 Fatigue"}, {"measurement": "DLT", "setting": "Cohort 9, 56 mg BID, N=5", "result": "grade 3 Diarrhea and stomatitis"}, {"measurement": "DLTs", "setting": "QD schedule", "result": "No DLTs"}, {"measurement": "Maximum tolerated dose (MTD)", "setting": "QD schedule, 2-96 mg, oral", "result": "not reached at 96 mg"}, {"measurement": "Reversibility of DLTs", "setting": "all DLTs", "result": "reversible"}, {"measurement": "Grade 4 diarrhea", "setting": "all dose levels", "result": "no grade 4 diarrhea reported"}, {"measurement": "Patients with grade 3 diarrhea", "setting": "all dose levels", "result": "Four"}, {"measurement": "Treatment-related abdominal pain, number (%) of patients", "setting": "all dose levels, Total (n=38)", "result": "4 (11%)"}, {"measurement": "Treatment-related anemia, number (%) of patients", "setting": "all dose levels, Total (n=38)", "result": "5 (13%)"}, {"measurement": "Treatment-related decreased appetite, number (%) of patients", "setting": "all dose levels, Total (n=38)", "result": "8 (21%)"}, {"measurement": "Treatment-related diarrhea, number (%) of patients", "setting": "all dose levels, Total (n=38)", "result": "13 (34%)"}, {"measurement": "Treatment-related dry skin, number (%) of patients", "setting": "all dose levels, Total (n=38)", "result": "6 (16%)"}, {"measurement": "Treatment-related fatigue, number (%) of patients", "setting": "all dose levels, Total (n=38)", "result": "11 (29%)"}, {"measurement": "Treatment-related hyperglycemia, number (%) of patients", "setting": "all dose levels, Total (n=38)", "result": "5 (13%)"}, {"measurement": "Treatment-related nausea, number (%) of patients", "setting": "all dose levels, Total (n=38)", "result": "12 (32%)"}, {"measurement": "Treatment-related rash, number (%) of patients", "setting": "all dose levels, Total (n=38)", "result": "9 (24%)"}, {"measurement": "Treatment-related stomatitis, number (%) of patients", "setting": "all dose levels, Total (n=38)", "result": "11 (29%)"}, {"measurement": "Treatment-related vomiting, number (%) of patients", "setting": "all dose levels, Total (n=38)", "result": "6 (16%)"}, {"measurement": "Patients with DLTs", "setting": "all evaluable patients, run-in period and first cycle", "result": "five of 38"}, {"measurement": "Diabetic ketoacidosis", "setting": "all patients", "result": "No episodes of diabetic ketoacidosis"}, {"measurement": "Drug-related deaths", "setting": "all patients", "result": "No drug-related deaths"}, {"measurement": "Grade of most drug-related adverse events", "setting": "all patients", "result": "grade 1/2"}, {"measurement": "Patients with drug-related diarrhea", "setting": "all patients", "result": 34, "unit": "%"}, {"measurement": "Patients with drug-related nausea", "setting": "all patients", "result": 32, "unit": "%"}, {"measurement": "Patients with fatigue (most common AEs)", "setting": "all patients", "result": 29, "unit": "%"}, {"measurement": "Patients with nausea (most common AEs)", "setting": "all patients", "result": 32, "unit": "%"}, {"measurement": "Patients with rash (most common AEs)", "setting": "all patients", "result": 24, "unit": "%"}]}
